TNAP inh hi DEA = human TNAP enzyme inhibitors, primary screen, biochemical, luminescent, high phosphate acceptor level, uHTS; AID 1135, 2008; Alkaline phosphatase, tissue-nonspecific isozyme (Homo sapiens), P05186; hit rate 0.03% among 200,000; purified TNAP, CDP-star luminescence, 1 M DEA; inhibition, % at 20 µM;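 active = over 50% inhibition of tissue-nonspecific alkaline phosphatase at 20 µM in the single-dose screen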;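 also: plate controls were DMSO wells for no effect and EDTA-quenched wells as full inhibition for full effect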
Target sequence (P05186 whole entry, looked up): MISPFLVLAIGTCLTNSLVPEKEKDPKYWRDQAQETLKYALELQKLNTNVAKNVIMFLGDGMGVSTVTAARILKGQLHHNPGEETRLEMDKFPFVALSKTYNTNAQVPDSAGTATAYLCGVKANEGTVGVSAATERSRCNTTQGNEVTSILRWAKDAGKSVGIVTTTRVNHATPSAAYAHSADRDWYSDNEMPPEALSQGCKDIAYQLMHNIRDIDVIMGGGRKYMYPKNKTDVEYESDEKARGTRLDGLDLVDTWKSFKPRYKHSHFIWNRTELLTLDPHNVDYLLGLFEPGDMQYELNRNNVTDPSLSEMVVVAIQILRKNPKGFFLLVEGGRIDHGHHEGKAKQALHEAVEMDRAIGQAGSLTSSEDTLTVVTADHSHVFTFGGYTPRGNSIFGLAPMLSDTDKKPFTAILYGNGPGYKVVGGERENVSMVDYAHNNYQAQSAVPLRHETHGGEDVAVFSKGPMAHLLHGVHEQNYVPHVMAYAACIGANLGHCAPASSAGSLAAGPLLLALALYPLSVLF
p97 inhibitor = inhibitors of human p97 ATPase, primary screen, biochemical; inhibition, % at 8 µM; recombinant p97 ATPase, Kinase-Glo ATP luminescence, 3 h; AID 1481, 2009; hit rate 0.42% among 220,000; in the data active = inhibition above about 15%;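 also: 0% = DMSO vehicle and 100% = wells lacking enzyme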
DTT redox prof = compounds producing H2O2 with reducing agent – biochemical, NIH compound library profiling, artefact control for MLSCN library redox annotation, primary screen; DTT-dependent redox cycling H2O2, phenol red/HRP absorbance; 100% = 100 µM peroxide control, 0% = buffer; activation, % at 10 µM; hit rate 0.03% among 200,000; AID 878, 2007;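 active = activation of at least 50% relative to the plate's high and low controls in the primary single-dose screen; inactive = activation below 50%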;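 also: compound incubated with DTT at 0.8 mM final as the reducing agent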
TNAP act hiacc = TNAP activators at high phosphate acceptor level, primary screen, biochemical, luminescence, uHTS; AID 1136, 2008; 200,000 tested, under 10 active; purified TNAP, CDP-star luminescence, 1 M DEA, 30 min; active compounds read high; 0 = EDTA background, 1 = DMSO-only activity; activation factor at 20 µM;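 active = activation factor at least 2 at 20 µM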
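system = human TNAP | amount = enzyme diluted 1/800 final | reagent = 100 µM CDP-star substrate | signal = luminescent substrate turnover signal | dosing = one dose, 20 µM | benchmarks = EDTA negative control, DMSO positive control | measure = activation factor | timing = 30 min reaction, room temperature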
G6PDH CS = L. mesenteroides G6PDH inhibitors, counter-screen for G6PDH-coupled screening assays, biochemical, Leuconostoc mesenteroides enzyme; inhibition, % at 5 µM; hit rate 0.12% among 200,000; AID 1020, 2008; Purified L. mesenteroides G6PDH, diaphorase/resazurin coupled fluorescence, 45 min; in the data active = inhibition above about 50%
TNAP inh noacc = human TNAP enzyme inhibitors, primary screen, biochemical, luminescent, no phosphate acceptor, uHTS; purified TNAP, CDP-star luminescence, 30 min; hit rate 0.26% among 200,000; Alkaline phosphatase, tissue-nonspecific isozyme (Homo sapiens), P05186; inhibition, % at 20 µM; AID 1012, 2008;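 active = tissue-nonspecific alkaline phosphatase inhibition above about 50% at 20 µM in the single-dose screen, limit read from the data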;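 also: 0% = DMSO negative control and 100% = EDTA positive control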
* = called active by the depositor; · = not tested or not shown. An excerpt weighted towards active compounds, which were near 0.79% of everything screened.

SMILES	TNAP inh hi DEA	p97 inhibitor	DTT redox prof	TNAP act hiacc	G6PDH CS	TNAP inh noacc
CC(=O)n1nc(-c2ccccc2)nc1NCc1ccc(N(C)C)cc1	-4	-4	0	1	9	50*
O=[N+]([O-])c1cccnc1N1CCC(c2cc(-c3ccc(Cl)cc3)n[nH]2)CC1	3	-1	0	1	2	50*
CC(C)(C)NC(=O)NC(=O)CSc1n[nH]c(-c2ccccc2Br)n1	-4	5	0	1	7	40
O=C(CSc1nnc2ccccn12)Nc1ccc2c(c1)OCCO2	-3	-1	-2	1	3	-12
Cc1ccc(C2NCCS2)cc1 (stereo not drawn)	2	11	-1	1	7	63*
CN=CC1=C(O)c2ccccc2C1=O	-2	-1	-1	1	5	-11
CN(C(=O)CSC1=Nc2ccccc2C2=NC(c3ccccc3)C(=O)N12)C1CCCCC1 (stereo not drawn)	0	2	0	1	3	-2
CCN(CC)Cc1cc(O)c(CN(CC)CC)cc1O	1	2	-1	1	57*	6
CCOCC(=O)Nc1cc([N+](=O)[O-])ccc1C	-4	9	0	1	9	-6
Cc1ccc(C(=O)N2CCN(Cc3ccc4c(c3)OCO4)CC2)o1	-7	-1	-4	1.1	4	-6
CCCCOC(=O)c1ccc(NC(=O)C(=O)NCCN(C)C)cc1	·	0	·	·	·	·
CC(Sc1ccsc1[N+](=O)[O-])C(=O)NCCc1ccc(Cl)cc1 (stereo not drawn)	-4	-2	0	1	4	-6
CCOC(=O)c1sc(NC(=O)CSc2n[nH]c(-c3ccccc3)n2)c(C#N)c1C	3	1	0	1	-30	76*
O=C(C#Cc1ccccc1)c1cccc([N+](=O)[O-])c1	-10	15*	-2	1.1	2	-15
Cc1ccc(-c2nnc(Nc3ccc4c(c3)OCO4)c3ccccc23)cc1S(N)(=O)=O	17	6	0	0.8	-22	79*
COc1cc(NCc2ccccc2O)c2ncccc2c1	·	4	·	·	·	·
CCc1nc2ccccc2c(C(=O)OCC(=O)Nc2cccc(S(=O)(=O)NC3=NCCCCC3)c2)c1C	·	10	·	·	·	·
COc1cc(Cl)cc(/C=N/NC(N)=O)c1O	-4	0	-1	1	54*	-10
O=C(CSc1n[nH]c(-c2ccccc2Br)n1)NC(=O)NCc1ccco1	0	3	-1	1	2	82*
COc1cccc(Nc2nc(-c3sc(NC(=O)c4ccccc4)nc3C)cs2)c1	-1	-5	-6	1	4	3
O=C(O)c1cccc(CN2C(=O)SC(Nc3ccccc3)C2=O)c1 (stereo not drawn)	-6	5	0	1.1	-2	-13
COCCCNc1nc2nonc2nc1N1CCN(C2CCCC2)CC1	-7	5	0	1.1	10	2
COc1ccc(C(C(=O)NC(C)(C)C)N(C(=O)CNC(=O)c2cccs2)c2ccc(NC(C)=O)cc2)cc1OC (stereo not drawn)	0	3	-1	1	7	-5
CC(C)(C)NC(=O)C(c1ccc(O)cc1)N(C(=O)CCC(=O)Nc1nccs1)c1ccc(F)cc1 (stereo not drawn)	-7	0	0	1.1	1	-7
CC(C)CCNC(=O)c1cc2c(s1)-c1ccccc1S(=O)(=O)C2	·	-2	·	·	·	·
SMILES	TNAP inh hi DEA	p97 inhibitor	DTT redox prof	TNAP act hiacc	G6PDH CS	TNAP inh noacc
O=C1/C(=C/c2cccc(O)c2)SC(=S)N1CC1CCCO1 (stereo not drawn)	·	7	·	·	·	·
COc1cc(C(=O)Nc2cc(-c3ccccc3)[nH]n2)cc(OC)c1OC	-6	·	·	1.1	2	63*
O=C(N/N=C/c1ccc(O)c(O)c1)c1ccc(CSc2cccc3cccnc23)cc1	21	3	0	0.8	1	57*
CN(C)/C=C(\C#N)C(=O)N/N=C/c1ccccc1	-5	5	0	1	6	-14
OCCN1CCN(Cc2cc(Cl)c3cccnc3c2O)CC1	0	5	0	1	53*	10
O=Nc1c2nc3ccccc3n(O)c-2c2ccccc12	0	2	-1	1	9	-1
COc1ccc(SCCC(=O)NCc2ccncc2)cc1	·	9	·	·	·	·
Oc1ccc(C2=Nn3c(nnc3-c3ccco3)SC2)cc1O	40	12	-2	0.6	19	91*
Cc1nn(C(=O)c2ccccc2)c2c1C(=O)CC(C)(C)C2	1	3	0	1	11	56*
COC(=O)c1ccc(CSc2n[nH]c(-c3ccccc3)n2)o1	2	3	0	1	4	70*
CCOC(=O)C1C(=O)Nc2nc3ccccc3n2C1C(C)C (stereo not drawn)	0	3	0	1	4	92*
Cc1ccccc1OCc1nnc2c3cnn(C)c3ncn12	-6	3	0	1.1	15	55*
CC1CCCN(C(=O)COC(=O)c2n[nH]c3ccccc23)C1 (stereo not drawn)	-1	-5	0	1	2	60*
CCOC(=O)N1CCN(C(=O)c2cn(CCOC)c(=O)c3c2c2ccccc2n3C)CC1	-6	-3	0	1.1	4	-14
CC1=NN(c2nc(-c3ccc(C)cc3)cs2)C(=O)C1N=Nc1cccc(O)c1 (stereo not drawn)	12	12	-2	0.9	5	-3
O=C(NC1C/C(=N/O)c2cc3c(cc21)OCO3)C(F)(F)F (stereo not drawn)	-2	0	-2	1	0	-10
CCOC(=O)N1CCN(C2=Nc3cccc4cccc2c34)CC1	6	3	3	0.9	58*	2
O=c1/c(=C/c2ccco2)sc2nc(-c3ccccc3Br)nn12	-6	4	1	1.1	2	58*
CCC(=O)NNc1nc2c(F)cccc2s1	-4	1	-1	1	0	-145
COc1ccc(C2C3C(C)=NN=C3CC(C)(O)C2C(C)=O)cc1 (stereo not drawn)	-7	0	0	1.1	4	-11
O=C(CSc1ncn[nH]1)Nc1nc(-c2ccccc2)ns1	-3	-4	-1	1	7	76*
O=C(O)C1CN(c2ncccc2[N+](=O)[O-])C1	-2	2	-1	1	9	-2
CC(C)NC(=O)NC(=O)COC(=O)C1(C)CC1(Cl)Cl (stereo not drawn)	-4	-2	-2	1	-2	-14
